Bioassay records from PubChem BioAssay.
In the library only some 2% were active in any assay of this set; here they are far more common.
CASP6 VEID inh – inhibitors of human caspase-6; purified caspase-6, Z-VEID-R110 cleavage fluorescence; inhibition, % at 12.5 µM; 350,000 tested, 0.53% active; AID 686996;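 active means mean inhibition across replicates at least about 35%, with every replicate also reaching that limit, limit read from the data; inconclusive means only one of the two criteria met; inactive means neither criterion met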;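 further: 0% = median of neutral control wells and 100% = no fluorescence left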
Target sequence (P55212 24-179 limits assumed): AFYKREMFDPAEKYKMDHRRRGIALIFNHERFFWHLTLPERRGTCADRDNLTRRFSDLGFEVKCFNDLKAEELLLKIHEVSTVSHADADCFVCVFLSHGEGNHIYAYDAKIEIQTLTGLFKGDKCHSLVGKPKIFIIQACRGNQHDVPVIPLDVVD
Target sequence (P55212 194-293 limits assumed): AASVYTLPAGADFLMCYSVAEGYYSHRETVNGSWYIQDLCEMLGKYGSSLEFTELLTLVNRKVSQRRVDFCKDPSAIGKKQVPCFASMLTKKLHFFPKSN
CaV13 ICDI inh – Primary screen for inhibitors of IQ motif and Ca2+-dependent inactivation inhibitor domain binding in CACNA1D, Förster resonance energy transfer in living cells, …; HEK cells, CFP/YFP FRET ICDI-IQ, plate reader, 10 min; percent FRET-ratio fall versus neutral wells; inhibition, % at 12.3 µM; 340,000 tested, 0.098% active; AID 743397;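 active means mean replicate inhibition of at least 30% and at least 1% of replicates passing that level; inconclusive means only one of the two criteria is met; inactive means neither criterion is met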;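 further: 0% = median of the neutral control wells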
FN deposition inh – fibronectin deposition inhibition; inhibition, % at 12.6 µM; AH1F fibroblasts, Alexa488-fibronectin deposition fluorescence, overnight; 350,000 tested, 0.086% active; AID 743247;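 active means mean inhibition across replicates of 30% or more, regardless of how many single replicates reach that level; inconclusive means mean under 30% yet at least half of replicates reach 30%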;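 further: positive control wells lacked labelled fibronectin entirely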
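Material – AH1F fibroblast monolayer, labelled fibronectin deposition · Reagent – labelled fibronectin 24 nM · Timing – 1 h adhesion, overnight exposure · Measured by – fluorescence at 485 nm excitation, 525 nm emission · Read-out – inhibition of fibronectin deposition signal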
XiGFP reactiv – reactivates the inactive X chromosome in mouse fibroblasts | 360,000 tested, 0.055% active | XiGFP mouse fibroblasts, % GFP-positive cells imaging, 3 d; cells co-treated with 5-aza-dC sensitizer; scaled so ellipticine positive control = 100% | activation, % at 7.58 µM;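 active means mean normalized replicate activation at least 10% and every replicate at or above 10%; inconclusive means only one of the two criteria met; inactive means mean below 10% and not all replicates reach 10%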;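 further: 0% = median of on-plate neutral control wells and 100% = ellipticine 6 µM median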
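Material: XiGFP fibroblasts, SV40-immortalized. Buffer or medium: DMEM plus 5-aza-dC sensitizer. Compound: single concentration per compound, delivered by pin transfer. Times: 3 days compound exposure. Controls: ellipticine 6 µM.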
DENV2 CPE rescue – protects cells from dengue virus 2 cytopathic effect; DENV2-infected cells, cytopathic effect rescue, plate reader; CPE inhibition, % at 9.99 µM; 350,000 tested, 1.7% active; AID 651640; in the data active means CPE inhibition above about 20%, passing the limit was not always enough; inconclusive means no clear call, values can overlap the other calls; tested in BHK-21 cells;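 further: 0% = median of neutral control wells and 100% = median of positive control wells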
Active calls of the source: *; ! = repeats disagree.

`Fc1ccc(CN2CC3NC(C2)C3c2ccc(Br)cc2)cc1` (stereo not drawn) gave FN deposition inh -10.7 and XiGFP reactiv 0.2.
For COc1ccc(N2C(=O)NC(=O)/C(=C/c3ccc([N+](=O)[O-])s3)C2=O)cc1 the results were CASP6 VEID inh 30.4, CaV13 ICDI inh -4.4, FN deposition inh 1.0, XiGFP reactiv 0.1 and DENV2 CPE rescue 11.0.
For C/C=C/c1ccc(C2[C@@H]3CN(C(C)=O)C[C@H]2N3)cc1 (stereo partly drawn) the results were CASP6 VEID inh -13.9, FN deposition inh -5.0, XiGFP reactiv 0.1 and DENV2 CPE rescue 12.2.
O=C(Cc1cccnc1)N1CCCCN2[C@@H](CO)[C@@H](c3ccc(C#CC4CCCC4)cc3)[C@@H]2C1 was read as CASP6 VEID inh 2.3, XiGFP reactiv 0.2 and DENV2 CPE rescue 32.4*.
CN(C)CC1CSCCC1(O)c1ccc(C(F)(F)F)cc1 (stereo not drawn) was read as CASP6 VEID inh 0.3, CaV13 ICDI inh -4.4, FN deposition inh -0.4, XiGFP reactiv 0.0 and DENV2 CPE rescue 68.9*.
For COc1ccc(CC2c3cc(OC)c(OC)cc3CCN2C)cc1O (stereo not drawn) the results were CASP6 VEID inh 5.4, CaV13 ICDI inh -13.2, FN deposition inh -11.3, XiGFP reactiv -0.1 and DENV2 CPE rescue 1.5.
C[C@@H]1CN([C@@H](C)CO)C(=O)CCCn2nncc2CO[C@H]1CN(C)C(=O)Oc1ccc2ccccc2c1 was read as CASP6 VEID inh -1.1, CaV13 ICDI inh -7.0, FN deposition inh 1.7, XiGFP reactiv -0.1 and DENV2 CPE rescue 50.2*!.
C[C@@H]1CN([C@H](C)CO)C(=O)CCCn2nncc2CO[C@H]1CN(C)C(=O)Oc1ccc2ccccc2c1 was read as CASP6 VEID inh -3.0, CaV13 ICDI inh -4.8, FN deposition inh 3.5, XiGFP reactiv 0.1 and DENV2 CPE rescue 56.4*!.
COC(=O)C1=C(c2ccc(-c3ccccc3)c(F)c2)C[C@@H]2CC[C@H]1N2C(=O)NCCc1ccccc1 was read as CASP6 VEID inh 1.0, CaV13 ICDI inh -9.6, FN deposition inh -0.9, XiGFP reactiv 0.1 and DENV2 CPE rescue 30.5*.
Screening COc1cccc(N2C(=O)NC(=O)/C(=C/c3ccc([N+](=O)[O-])s3)C2=O)c1 returned CASP6 VEID inh 47.4*, CaV13 ICDI inh -2.3, FN deposition inh -0.8, XiGFP reactiv 0.2 and DENV2 CPE rescue -2.2.
COc1cc2c(cc1O)C[C@H]1NCCc3cc4c(c-2c31)OCO4 was read as CASP6 VEID inh 16.1, CaV13 ICDI inh -2.5, FN deposition inh -11.0, XiGFP reactiv 0.0 and DENV2 CPE rescue -2.4.
CC(C)(C)[C@]1(O)C[C@@H]2OC(=O)C[C@@]23C(=O)O[C@@H]2OC(=O)[C@@H](O)C213 (stereo partly drawn) was read as CASP6 VEID inh -2.5, CaV13 ICDI inh -11.1, FN deposition inh -17.9, XiGFP reactiv -0.1 and DENV2 CPE rescue inconclusive.
For CC(C)NC(=O)N1CC2C(c3ccccc3)C(C1)N2C (stereo not drawn) the results were FN deposition inh -3.0 and XiGFP reactiv 0.2.
`COc1cc(C(=O)N2Cc3ccccc3-n3nncc3C2)cc(OC)c1OC` gave CASP6 VEID inh -1.3, CaV13 ICDI inh -5.7, FN deposition inh -3.6, XiGFP reactiv 0.4 and DENV2 CPE rescue -4.4.
Screening CN(C)[C@@H]1C(=O)C(C(N)=O)=C(O)[C@@]2(O)C(=O)C3=C(O)c4c(O)ccc(Cl)c4[C@@](C)(O)[C@H]3C[C@@H]12 returned CASP6 VEID inh 33.3 and DENV2 CPE rescue -0.2.
Screening O=C1NC(=O)N(CCC2=CCCCC2)C(=O)/C1=C\c1cccs1 returned CASP6 VEID inh 37.0*, CaV13 ICDI inh -16.4, FN deposition inh 2.1, XiGFP reactiv 0.3 and DENV2 CPE rescue -1.2.
`CN(C)[C@@H]1C(=O)C(C(N)=O)=C(O)[C@@]2(O)C(=O)C3=C(O)c4c(O)cccc4[C@@](C)(O)C3C[C@@H]12` (stereo partly drawn) gave CASP6 VEID inh 55.1*, CaV13 ICDI inh -4.9, FN deposition inh -10.8, XiGFP reactiv -0.2 and DENV2 CPE rescue 15.7.
`C[C@@H]1CN([C@@H](C)CO)C(=O)CCCn2nncc2CO[C@@H]1CN(C)C(=O)Oc1ccc2ccccc2c1` gave CASP6 VEID inh 3.2, CaV13 ICDI inh -6.2, FN deposition inh -0.5, XiGFP reactiv -0.2 and DENV2 CPE rescue 0.1.
For COC(=O)C1=C(c2ccccc2OCc2ccccc2)C[C@@H]2CC[C@H]1N2C(=O)NCc1ccc(N(C)C)cc1 the results were CASP6 VEID inh -2.0, CaV13 ICDI inh -5.1, FN deposition inh 2.8, XiGFP reactiv 0.7 and DENV2 CPE rescue 0.6.
`COc1ccccc1CNC(=O)CCC(=O)N1C[C@H]2C[C@@H](C1)c1cccc(=O)n1C2` gave CASP6 VEID inh 5.1 and DENV2 CPE rescue -0.7.
FC(F)(F)CN1C[C@@H]2N[C@H](C1)C2c1ccc(Br)cc1 (stereo partly drawn) was read as FN deposition inh 13.7 and XiGFP reactiv 0.3.
FC(F)(F)CN1C[C@@H]2C(c3ccccc3)[C@H](C1)N2CC1CC1 (stereo partly drawn) was read as FN deposition inh -16.3 and XiGFP reactiv 0.4.
Screening Nc1c(Br)cc2c3c(cccc13)-c1ccccc1-2 returned CASP6 VEID inh 15.2, CaV13 ICDI inh -17.5, FN deposition inh 0.2, XiGFP reactiv 27.4* and DENV2 CPE rescue -1.1.
`FC(F)(F)CN1C[C@@H]2C(c3ccc(Br)cc3)[C@H](C1)N2CC1CC1` (stereo partly drawn) gave FN deposition inh 19.8 and XiGFP reactiv 0.5.
For CN(C)c1cc[n+](CC(O)C[n+]2ccc(N(C)C)cc2)cc1 the results were CASP6 VEID inh -8.7, CaV13 ICDI inh -3.8, FN deposition inh 10.2, XiGFP reactiv 0.0 and DENV2 CPE rescue 25.1*.
`Cc1ccc(/C=C2\C(=O)NC(=S)N(c3ccc(F)cc3)C2=O)o1` gave CASP6 VEID inh 40.6*, CaV13 ICDI inh -5.6, FN deposition inh -3.7, XiGFP reactiv 0.0 and DENV2 CPE rescue -6.8.
For COc1ccc(CN2C(=O)NC(=O)/C(=C/c3ccc([N+](=O)[O-])s3)C2=O)cc1 the results were CASP6 VEID inh 43.7*, CaV13 ICDI inh -4.2, FN deposition inh 2.2, XiGFP reactiv 0.1 and DENV2 CPE rescue 7.0.
